In ChEMBL document CHEMBL1641497, “A potent and selective indole N-type calcium channel (Ca(v)2.2) blocker for the treatment of pain” (Bioorg Med Chem Lett, 2011):

Legend:
[1] = molecular target: T1, Nuclear receptor subfamily 1 group I member 2 (Homo sapiens, UniProt O75469); experiment: Activity at PXR by induction assay
T1 sequence (O75469 whole entry): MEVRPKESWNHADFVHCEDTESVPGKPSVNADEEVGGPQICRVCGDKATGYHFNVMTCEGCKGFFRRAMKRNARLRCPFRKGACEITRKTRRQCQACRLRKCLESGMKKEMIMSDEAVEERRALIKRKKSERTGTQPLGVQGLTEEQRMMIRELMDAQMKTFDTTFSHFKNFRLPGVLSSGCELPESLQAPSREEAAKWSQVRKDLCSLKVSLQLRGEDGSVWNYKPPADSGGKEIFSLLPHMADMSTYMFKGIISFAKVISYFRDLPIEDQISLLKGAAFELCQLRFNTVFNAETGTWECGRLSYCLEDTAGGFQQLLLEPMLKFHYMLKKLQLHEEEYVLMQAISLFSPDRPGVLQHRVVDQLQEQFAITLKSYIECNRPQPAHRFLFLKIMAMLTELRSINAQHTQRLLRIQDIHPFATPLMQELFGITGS

[2] = molecular target: Cav1.2 (voltage-dependent L-type calcium channel subunit alpha-1C) (Homo sapiens, UniProt Q13936); experiment: Blockade of Cav1.2 channel at 10 uM by fluorescent calcium-influx assay
Procedure, shortened: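 Cav1.2 (L-type) channel block measured with a fluorescent calcium-influx FLIPR assay. Results are reported as % inhibition at 10 μM test concentration.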

[3] = molecular target: T2, Voltage-dependent N-type calcium channel subunit alpha-1B (Homo sapiens, UniProt Q00975); experiment: Blockade of Cav2.2 channel at 10 uM by fluorescent calcium-influx assay
Procedure, shortened: (§1)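 […] Cav2.2 channel block measured in vitro with a fluorescent calcium-influx (FLIPR) assay. Results are reported as % inhibition at 10 μM, with an IC50 (μM) for selected compounds.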
Target sequence in this assay (Q00975 whole entry, looked up): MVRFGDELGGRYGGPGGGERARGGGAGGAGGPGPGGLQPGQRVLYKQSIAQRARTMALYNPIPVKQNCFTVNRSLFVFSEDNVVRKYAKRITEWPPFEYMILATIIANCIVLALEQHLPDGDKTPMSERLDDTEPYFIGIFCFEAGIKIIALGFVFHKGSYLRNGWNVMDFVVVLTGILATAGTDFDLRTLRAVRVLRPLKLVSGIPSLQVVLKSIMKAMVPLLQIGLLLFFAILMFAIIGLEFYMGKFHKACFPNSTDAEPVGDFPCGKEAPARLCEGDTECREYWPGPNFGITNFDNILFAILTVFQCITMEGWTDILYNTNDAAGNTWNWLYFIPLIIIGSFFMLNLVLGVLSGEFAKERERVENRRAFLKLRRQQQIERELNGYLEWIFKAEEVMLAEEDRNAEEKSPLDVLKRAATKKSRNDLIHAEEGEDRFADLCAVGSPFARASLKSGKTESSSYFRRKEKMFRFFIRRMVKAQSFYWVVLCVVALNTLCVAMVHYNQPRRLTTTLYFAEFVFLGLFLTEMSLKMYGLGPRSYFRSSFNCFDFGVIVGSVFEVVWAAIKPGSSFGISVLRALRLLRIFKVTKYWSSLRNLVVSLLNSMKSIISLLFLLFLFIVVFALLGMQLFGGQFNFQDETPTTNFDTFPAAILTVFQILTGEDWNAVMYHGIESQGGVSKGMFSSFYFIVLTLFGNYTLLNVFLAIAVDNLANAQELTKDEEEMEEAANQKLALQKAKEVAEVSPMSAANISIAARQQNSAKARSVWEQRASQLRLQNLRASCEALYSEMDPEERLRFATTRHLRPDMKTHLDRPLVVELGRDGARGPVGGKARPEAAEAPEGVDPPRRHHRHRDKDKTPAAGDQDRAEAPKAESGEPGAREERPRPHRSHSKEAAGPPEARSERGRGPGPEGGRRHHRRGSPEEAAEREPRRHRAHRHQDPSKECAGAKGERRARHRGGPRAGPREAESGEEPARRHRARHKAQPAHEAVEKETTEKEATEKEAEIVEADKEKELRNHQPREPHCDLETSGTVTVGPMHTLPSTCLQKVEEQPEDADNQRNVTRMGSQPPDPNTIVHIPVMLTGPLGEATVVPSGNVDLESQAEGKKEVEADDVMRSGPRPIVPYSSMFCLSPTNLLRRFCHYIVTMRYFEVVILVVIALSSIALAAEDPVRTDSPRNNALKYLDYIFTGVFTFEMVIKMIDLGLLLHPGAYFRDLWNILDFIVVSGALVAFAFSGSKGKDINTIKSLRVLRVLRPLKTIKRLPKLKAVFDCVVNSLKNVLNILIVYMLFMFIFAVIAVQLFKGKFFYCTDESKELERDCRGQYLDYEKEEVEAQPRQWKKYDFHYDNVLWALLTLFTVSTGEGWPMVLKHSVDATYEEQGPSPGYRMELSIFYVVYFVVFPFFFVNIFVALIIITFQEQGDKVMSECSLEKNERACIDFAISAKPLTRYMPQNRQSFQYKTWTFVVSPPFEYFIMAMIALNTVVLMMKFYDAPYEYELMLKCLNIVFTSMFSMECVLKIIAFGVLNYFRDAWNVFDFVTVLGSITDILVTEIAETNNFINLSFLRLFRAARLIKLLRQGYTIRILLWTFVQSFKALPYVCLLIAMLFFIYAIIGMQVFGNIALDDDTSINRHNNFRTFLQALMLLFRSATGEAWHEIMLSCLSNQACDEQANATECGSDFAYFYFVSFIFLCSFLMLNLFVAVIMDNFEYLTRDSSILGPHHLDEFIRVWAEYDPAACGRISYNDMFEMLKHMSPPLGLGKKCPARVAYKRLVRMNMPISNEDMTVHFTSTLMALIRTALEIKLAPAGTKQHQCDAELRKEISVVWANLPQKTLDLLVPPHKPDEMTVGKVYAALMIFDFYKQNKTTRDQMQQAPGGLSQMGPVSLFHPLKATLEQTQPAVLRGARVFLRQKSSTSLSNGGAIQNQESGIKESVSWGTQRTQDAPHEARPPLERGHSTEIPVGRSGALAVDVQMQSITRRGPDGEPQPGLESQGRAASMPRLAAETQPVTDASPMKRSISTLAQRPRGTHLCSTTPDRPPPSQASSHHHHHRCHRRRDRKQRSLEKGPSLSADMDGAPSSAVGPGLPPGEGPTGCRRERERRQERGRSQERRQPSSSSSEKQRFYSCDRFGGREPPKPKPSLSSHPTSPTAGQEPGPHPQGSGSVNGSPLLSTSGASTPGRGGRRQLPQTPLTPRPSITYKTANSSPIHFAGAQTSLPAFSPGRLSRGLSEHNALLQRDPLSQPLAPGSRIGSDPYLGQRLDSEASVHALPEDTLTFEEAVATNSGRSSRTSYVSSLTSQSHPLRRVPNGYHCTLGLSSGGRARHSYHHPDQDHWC

[4] = molecular target: T2, Voltage-dependent N-type calcium channel subunit alpha-1B; experiment: Blockade of Cav2.2 channel by fluorescent calcium-influx assay; procedure, shortened: as §1
Target sequence in this assay (Q00975 whole entry): as the sequence (Q00975 whole entry, looked up) above

[5] = molecular target: Nav1.5 (sodium channel protein type 5 subunit alpha) (Homo sapiens, UniProt Q14524); experiment: Blockade of Nav1.5 channel at 10 uM by fluorescent […] assay
[6] = Metabolic stability in human liver microsomes assessed as compound remaining after 60 mins; type: ADME, Microsome; conditions: read-out: Stability
Procedure, shortened: (§2)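 Compounds incubated with human or rat liver microsomes for 60 min. Read-out is the percent of parent compound remaining.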

[7] = Plasma clearance in rat at 1 mg/kg, iv and 3 mg/kg, po; type: ADME, organism-based
Procedure, shortened: (§3)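 Rat PK with 1.0 mg/kg IV and 3.0 mg/kg PO doses, based on plasma analysis. Parameters: Cmax, dose-normalized AUC (μM h kg/mg), plasma clearance (mL/min/kg), Vdss (L/kg), T1/2 (h) and oral bioavailability (%).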

[8] = Metabolic stability in rat liver microsomes assessed as compound remaining after 60 mins; type: ADME, Microsome; conditions: read-out: Stability; procedure, shortened: as §2
Rattus norvegicus = experiment: Dose normalized AUC in rat at 1 mg/kg, iv and 3 mg/kg, po; type: ADME, organism-based; conditions: in vivo; procedure, shortened: as §3
[9] = Half life in rat at 1 mg/kg, iv and 3 mg/kg, po; type: ADME, organism-based; conditions: in vivo; procedure, shortened: as §3
[10] = Oral bioavailability in rat at 3 mg/kg; type: ADME, organism-based; conditions: in vivo; procedure, shortened: as §3
hERG (Homo sapiens) = experiment: Blockade of hERG channel at 10 uM by displacement of MK-0499 binding

Cav1.2 (voltage-dependent L-type calcium channel subunit alpha-1C), sequence (Q13936 whole entry): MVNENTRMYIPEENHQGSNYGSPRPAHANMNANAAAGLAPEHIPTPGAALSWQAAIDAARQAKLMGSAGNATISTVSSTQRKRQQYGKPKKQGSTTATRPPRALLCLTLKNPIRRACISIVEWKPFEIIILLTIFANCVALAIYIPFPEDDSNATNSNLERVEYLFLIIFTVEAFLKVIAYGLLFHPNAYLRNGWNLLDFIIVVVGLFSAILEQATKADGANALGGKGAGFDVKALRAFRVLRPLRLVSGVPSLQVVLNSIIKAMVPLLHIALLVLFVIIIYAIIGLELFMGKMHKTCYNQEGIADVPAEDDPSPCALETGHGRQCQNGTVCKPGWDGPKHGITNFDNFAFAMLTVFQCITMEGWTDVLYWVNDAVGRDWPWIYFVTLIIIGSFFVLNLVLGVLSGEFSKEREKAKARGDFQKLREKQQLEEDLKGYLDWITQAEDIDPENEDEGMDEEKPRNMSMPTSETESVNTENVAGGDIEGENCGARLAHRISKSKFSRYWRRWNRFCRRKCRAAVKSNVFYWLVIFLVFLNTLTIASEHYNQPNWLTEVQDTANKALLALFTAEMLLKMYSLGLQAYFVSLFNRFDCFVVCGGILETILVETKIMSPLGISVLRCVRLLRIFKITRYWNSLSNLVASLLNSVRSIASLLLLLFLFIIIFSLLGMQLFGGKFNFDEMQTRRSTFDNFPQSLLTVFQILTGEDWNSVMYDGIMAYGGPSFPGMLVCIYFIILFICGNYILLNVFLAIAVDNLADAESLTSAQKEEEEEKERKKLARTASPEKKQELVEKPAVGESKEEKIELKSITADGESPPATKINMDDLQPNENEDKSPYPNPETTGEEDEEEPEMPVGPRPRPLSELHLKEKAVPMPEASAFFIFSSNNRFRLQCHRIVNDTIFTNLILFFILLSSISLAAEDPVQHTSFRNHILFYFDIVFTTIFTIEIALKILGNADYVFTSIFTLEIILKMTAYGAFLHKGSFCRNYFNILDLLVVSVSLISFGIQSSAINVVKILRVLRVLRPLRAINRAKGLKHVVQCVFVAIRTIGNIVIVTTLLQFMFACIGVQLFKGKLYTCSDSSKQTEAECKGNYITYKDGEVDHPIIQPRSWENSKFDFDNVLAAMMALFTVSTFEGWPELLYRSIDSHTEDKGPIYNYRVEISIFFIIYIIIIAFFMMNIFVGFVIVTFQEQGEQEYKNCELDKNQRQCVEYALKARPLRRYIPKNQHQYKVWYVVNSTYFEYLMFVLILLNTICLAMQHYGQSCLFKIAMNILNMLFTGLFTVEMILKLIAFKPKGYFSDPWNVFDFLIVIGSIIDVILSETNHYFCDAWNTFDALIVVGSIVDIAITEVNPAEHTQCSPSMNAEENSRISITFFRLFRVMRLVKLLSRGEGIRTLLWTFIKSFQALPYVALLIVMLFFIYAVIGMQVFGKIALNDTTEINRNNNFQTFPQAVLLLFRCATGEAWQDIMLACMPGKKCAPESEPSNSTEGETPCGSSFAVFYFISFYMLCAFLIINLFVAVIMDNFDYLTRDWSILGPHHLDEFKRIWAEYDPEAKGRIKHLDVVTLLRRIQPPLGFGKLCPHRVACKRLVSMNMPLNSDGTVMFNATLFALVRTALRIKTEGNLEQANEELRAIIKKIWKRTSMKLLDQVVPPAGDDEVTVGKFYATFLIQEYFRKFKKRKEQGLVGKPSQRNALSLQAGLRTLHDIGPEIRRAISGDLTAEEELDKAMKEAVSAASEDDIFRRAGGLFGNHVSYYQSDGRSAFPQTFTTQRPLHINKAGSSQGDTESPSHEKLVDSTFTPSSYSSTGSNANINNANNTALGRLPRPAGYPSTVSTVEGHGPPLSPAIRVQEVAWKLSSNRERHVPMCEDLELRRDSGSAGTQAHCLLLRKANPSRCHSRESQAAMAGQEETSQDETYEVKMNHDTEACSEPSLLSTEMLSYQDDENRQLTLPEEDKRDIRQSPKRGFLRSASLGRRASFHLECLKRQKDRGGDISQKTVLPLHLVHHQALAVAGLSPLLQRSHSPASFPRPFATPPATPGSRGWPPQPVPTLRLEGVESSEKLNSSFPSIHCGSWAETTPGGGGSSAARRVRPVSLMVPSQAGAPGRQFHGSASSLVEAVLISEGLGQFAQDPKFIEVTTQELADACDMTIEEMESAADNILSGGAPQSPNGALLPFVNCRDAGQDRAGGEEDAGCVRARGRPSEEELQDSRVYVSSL

| EC50 [1] [nM] | inhibition [3] [%] | IC50 [4] [nM] | Structure (SMILES) | inhibition at 10 µM [2] [%] | also measured |
| --- | --- | --- | --- | --- | --- |
| > 30000 | – | – | CC(C)(C)NC(=O)Cn1c(-c2cc(F)cc(C(F)(F)F)c2)cc2cc(C(C)(C)C(=O)NC(C)(C)C)ccc21 | 88 | – |
| – | 70 | – | COC(=O)C(C)(C)c1ccc2c(c1)cc(-c1cc(C)cc(C)c1)n2CC(C)O (stereo not given) | 64 | – |
| – | 36 | – | Cc1cc(C)cc(-c2cc3cc(OC(F)(F)F)ccc3n2CC(C)O)c1 (stereo not given) | 43 | – |
| 570 | – | – | CC(C)(C)NC(=O)Cn1c(C(C)(C)C)cc2cc(C(C)(C)C(=O)NC(C)(C)C)ccc21 | 47 | – |
| – | 89 | 870 | Cc1cc(C)cc(-c2cc3cc(C(C)(C)C(=O)N(C)C)ccc3n2CC(C)O)c1 (stereo not given) | 52 | – |
| 6640 | – | – | CC(C)(C)NC(=O)Cn1c(C(=O)NC(C)(C)C)cc2cc(C(C)(C)C(=O)NC(C)(C)C)ccc21 | 24 | – |
| – | – | 600 | CCOC(=O)C(C)(C)c1ccc2c(c1)c([C@H](C)CO)c(-c1cc(C)cc(C)c1)n2C(=O)OC(C)(C)C | 40 | inhibition at 10 µM [5]: 25% |
| > 30000 | – | – | CC(C)(C)NC(=O)Cn1c(-c2ccccc2OC(F)(F)F)cc2cc(C(C)(C)C(=O)NC(C)(C)C)ccc21 | 79 | remaining at 1 h [6]: 0.04%; clearance [7]: 21 mL/min/kg; remaining at 1 h [8]: 2.5%; AUC (Rattus norvegicus): 0.57 µM·kg·h/mg; half-life [9]: 2.68 h; bioavailability [10]: 38% |
| 940 | – | – | CC(C)(C)NC(=O)Cn1c(-c2ccc(F)cc2F)cc2cc(C(C)(C)C(=O)NC(C)(C)C)ccc21 | 93 | – |
| 1810 | – | – | CC(C)(C)NC(=O)Cn1c(-c2ccccc2)cc2cc(C(C)(C)C(=O)NC(C)(C)C)ccc21 | 79 | – |
| 600 | – | – | CC(C)(C)NC(=O)C(c1ccccn1)n1ccc2cc(C(C)(C)C(=O)NC(C)(C)C)ccc21 (stereo not given) | 64 | – |
| – | 99 | 540 | Cc1cc(C)cc(-c2cc3cc(C(C)(C)C(=O)NC(C)(C)C)ccc3n2Cc2c(C)noc2C)c1 | – | inhibition at 10 µM (hERG (Homo sapiens)): 65% |
| > 30000 | – | – | CC(C)(C)NC(=O)Cn1c(-c2cccc(OC(F)(F)F)c2)cc2cc(C(C)(C)C(=O)NC(C)(C)C)ccc21 | 93 | remaining at 1 h [6]: 0.82%; clearance [7]: 11 mL/min/kg; remaining at 1 h [8]: 22%; AUC (Rattus norvegicus): 0.83 µM·kg·h/mg; half-life [9]: 2.27 h; bioavailability [10]: 26% |
| – | 59 | – | Cc1cc(C)cc(-c2cc3cc(C(C)(C)C(=O)NC(C)(C)C)ccc3n2C(=O)OC(C)(C)C)c1 | – | – |
| > 30000 | – | – | CC(C)(C)NC(=O)Cn1c(-c2ccc(F)cc2)cc2cc(C(C)(C)C(=O)NC(C)(C)C)ccc21 | 82 | – |
| – | 97 | 680 | Cc1cc(C)cc(-c2cc3cc(C(=O)NC(C)(C)C)ccc3n2CC(C)O)c1 (stereo not given) | 90 | inhibition at 10 µM (hERG (Homo sapiens)): 64% |
| – | 78 | – | Cc1cc(C)cc(-c2cc3cc(C(C)(C)C(=O)NC(C)(C)C)ccc3[nH]2)c1 | – | – |
| – | 91 | 1170 | Cc1cc(C)cc(-c2cc3cc(C(C)(C)C(=O)NCC(F)(F)F)ccc3n2CC(C)O)c1 (stereo not given) | – | – |
| 740 | – | – | COc1ccccc1-c1cc2cc(C(C)(C)C(=O)NC(C)(C)C)ccc2n1CC(=O)NC(C)(C)C | 60 | – |
| – | 91 | 660 | Cc1cc(C)cc(-c2cc3cc(C(C)(C)C(=O)NC(C)(C)C)ccc3n2CC(=O)OC(C)(C)C)c1 | 48 | inhibition at 10 µM (hERG (Homo sapiens)): 60% |
| > 30000 | 98 | 190 | Cc1cc(C)cc(-c2cc3cc(C(C)(C)C(=O)NC(C)(C)C)ccc3n2CC(=O)NC(C)(C)C)c1 | 78 | inhibition at 10 µM (hERG (Homo sapiens)): 33% |
| – | 36 | – | Cc1cc(C)cc(-c2cc3cc(C(C)(C)C(=O)NC(C)(C)C)ccc3n2Cc2ccc(Cl)cc2)c1 | – | – |
| – | 44 | – | Cc1cc(C)cc(-c2cc3cc(C(C)(C)CO)ccc3n2CC(C)O)c1 (stereo not given) | 32 | – |
| – | 89 | 1150 | Cc1cc(C)cc(-c2cc3cc(C(C)(C)C(=O)NC4CC4)ccc3n2CC(C)O)c1 (stereo not given) | – | – |
| – | 99 | 520 | COCCn1c(-c2cc(C)cc(C)c2)cc2cc(C(C)(C)C(=O)NC(C)(C)C)ccc21 | 70 | – |
| – | – | 880 | CCCN[C@@H](C)c1c(-c2cc(C)cc(C)c2)[nH]c2ccc(C(C)(C)C(=O)N3C4CCC3CC4)cc12 | 62 | inhibition at 10 µM [5]: 44% |
| 10800 | – | – | CC(C)(C)NC(=O)Cn1c(-c2cc(C(F)(F)F)cc(C(F)(F)F)c2)cc2cc(C(C)(C)C(=O)NC(C)(C)C)ccc21 | 61 | – |
